EBI2 antag: blocks human EBI2 receptor beta-arrestin signaling | 360,000 compounds, 0.81% hits | inhibition, % at 5 µM | EBI2 beta-arrestin recruitment, luminescence, 7a,25-OHC stimulated; in the data active = inhibition above about 38%;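 note: enzyme fragment complementation signal reports receptor beta-arrestin coupling in cells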
CXCR6 inh: blocks human CXCR6 beta-arrestin recruitment; O00574; CHO-K1 PathHunter CXCR6 beta-arrestin, luminescence; inhibition, % at 20 µM; 360,000 compounds, 0.36% hits; in the data active = inhibition above about 34%, passing the limit was not always enough;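 note: antagonist mode with CXCL16 agonist at 10 nM final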
Target sequence (O00574 whole entry, looked up): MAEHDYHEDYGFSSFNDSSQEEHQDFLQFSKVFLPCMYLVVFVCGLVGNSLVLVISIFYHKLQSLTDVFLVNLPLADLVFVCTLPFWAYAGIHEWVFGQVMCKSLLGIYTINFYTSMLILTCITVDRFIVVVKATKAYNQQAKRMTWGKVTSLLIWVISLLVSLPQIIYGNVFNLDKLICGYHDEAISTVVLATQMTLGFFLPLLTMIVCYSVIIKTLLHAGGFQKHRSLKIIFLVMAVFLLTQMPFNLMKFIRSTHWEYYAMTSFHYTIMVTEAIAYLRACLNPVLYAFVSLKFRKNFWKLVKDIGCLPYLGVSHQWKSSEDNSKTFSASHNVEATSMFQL
APJ ag: activates the human apelin receptor APJ; CHO-K1 APJ PathHunter beta-arrestin, luminescence; 0% DMSO wells, 100% apelin; activation, % at 20 µM; 330,000 compounds, 0.11% hits;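 active = activation more than six SD over the plate average, tested at 20 µM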
Target sequence (P35414 whole entry, looked up): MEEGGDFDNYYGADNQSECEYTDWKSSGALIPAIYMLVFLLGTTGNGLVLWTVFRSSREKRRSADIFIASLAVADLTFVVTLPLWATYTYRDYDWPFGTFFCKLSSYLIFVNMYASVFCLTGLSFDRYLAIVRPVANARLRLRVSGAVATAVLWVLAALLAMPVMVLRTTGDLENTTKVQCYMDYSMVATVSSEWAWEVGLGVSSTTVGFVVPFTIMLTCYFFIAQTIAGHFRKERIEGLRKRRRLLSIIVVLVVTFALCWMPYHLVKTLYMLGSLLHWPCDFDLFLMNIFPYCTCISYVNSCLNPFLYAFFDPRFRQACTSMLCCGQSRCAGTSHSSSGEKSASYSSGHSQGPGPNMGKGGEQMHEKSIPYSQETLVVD
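Test system: CHO-K1 APJ beta-arrestin complementation cell line. Amount: cell density 1000 per well. Controls: DMSO negative, 10 nM Apelin-13 positive. Signal: luminescent beta-gal fragment complementation, chemiluminescent substrate. Read-out basis: agonist-driven arrestin binding to APJ. Timing: compound stimulation 90 min at 25 °C, detection 60 min.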
CCR6 antagonist: blocks CCL20-driven beta-arrestin recruitment at human CCR6. AID 493098. inhibition, % at 20 µM. 340,000 compounds, 0.49% hits. P51684. CHO-K1 CCR6 PathHunter beta-arrestin, luminescence, CCL20-stimulated;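 active = compounds whose inhibition of the agonist-driven luminescence signal at 20 µM reaches about 50%, limit read from the data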;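 note: cells stimulated with CCL20 at 14 nM final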
m5-HT2A agonist: agonists of mouse serotonin 5-HT2A receptor (HTR2A); CHO-K1 mHTR2A beta-arrestin complementation, luminescence; percent of 30 µM serotonin response; P35363; activation, % at 7.6 µM; AID 624169; 360,000 compounds, 0.66% hits;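 active = activation above a run cutoff, the mean activation of all tested compounds plus 3 SD, cut at about 14% in these data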
APJ antagonist: antagonists of human APJ apelin receptor | P35414 | CHO-K1 APJ beta-arrestin complementation, luminescence | inhibition, % at 20 µM | 330,000 compounds, 0.32% hits | AID 2521;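 active = inhibition above about 40% at 20 µM, limit read from the data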;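 note: cells challenged with 10 nM apelin-13 agonist together with compound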
EBI2 conf: EBI2 (human) antagonism, single concentration confirmation. EBI2 beta-arrestin luminescence, 7a,25-OHC antagonism. shares compounds with EBI2 antag. AID 651997. 2,400 compounds, 29% hits. inhibition, % at 5 µM;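 active = inhibition of at least 50%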
EBI2 agonist: EBI2 agonism counter-screen. shares compounds with EBI2 antag. EBI2-expressing cells, agonist mode, luminescence, 60 min; 0% vehicle, 100% 7α,25-dihydroxycholesterol control. activation, % at 5 µM. 2,400 tested, under 10 active;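 active = activation of at least 50%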
bGal cs: inhibits E. coli beta-galactosidase, counter-screen for EBI2 antagonists. shares compounds with EBI2 antag. purified beta-galactosidase, luminescent Galacton Star, 15 min. inhibition, % at 5 µM. 2,400 compounds, 1% hits;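 active = replicate-average signal at least 3 plate SD below neutral wells, shown as high inhibition, flagging enzyme-inhibiting false positives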;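 note: higher means stronger loss of beta-gal luminescence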
Of the large screens only hits and unclear results are named; the others gave an inactive call (follow-up assays come after a bar, where shown). Compounds with a hit are over-represented: about 2.1% of the library has one in this group of screens.

CCOC(=O)C1=C[C@@H](C(C)(C)C)N(S(=O)(=O)c2ccc(C)cc2)[C@H]1c1ccccc1	none (no result: APJ ag, CCR6 antagonist, APJ antagonist)
Cc1cc(C)c(S(=O)(=O)N2CCN(C(=O)C3COc4ccccc4O3)CC2)c(C)c1 (configuration not stated)	EBI2 antag 88 | EBI2 conf 71 | EBI2 agonist inactive | bGal cs inactive
O=C(/C=C/c1ccc(F)cc1)N1CCN(c2ncccn2)CC1	EBI2 antag 93 | EBI2 conf 78 | EBI2 agonist inactive | bGal cs inactive
CCOC(=O)C1(Cc2cccc(Cl)c2)CCCN(C(=O)c2cc(C(C)C)nn2C)C1 (configuration not stated)	none
CSc1ccc(/C=N/NC(=O)CN2CCN(Cc3ccccc3Cl)CC2)cc1	EBI2 antag 61 | EBI2 conf inactive | EBI2 agonist inactive | bGal cs inactive
CCOc1ccc(C(=O)/C=C/c2ccc(SC)cc2)cc1	EBI2 antag 61 | EBI2 conf 50 | EBI2 agonist inactive | bGal cs inactive
CCOc1ccccc1N1CCN(C(=O)c2cc3cc(OC)ccc3[nH]2)CC1	EBI2 antag 52 | EBI2 conf inactive | EBI2 agonist inactive | bGal cs inactive
CCN1CCN(C(=S)Nc2ccc([N+](=O)[O-])cc2)CC1	none
Cc1ccc(CNC(=O)c2ccc(S(=O)(=O)N3CCCCCC3)cc2)cc1	EBI2 antag 72 (no result: APJ ag, CCR6 antagonist, APJ antagonist) | EBI2 conf inactive | EBI2 agonist inactive | bGal cs inactive
COCCNC(=O)c1cccc(Nc2nc(-c3ccccc3)c3cc(Cl)ccc3n2)c1	none
Nc1[nH]c(C(=O)c2ccccc2)c(-c2ccccc2C(F)(F)F)c1C(=O)c1cccs1	EBI2 antag 45 (no result: APJ ag, CCR6 antagonist, APJ antagonist) | EBI2 conf inactive | EBI2 agonist inactive | bGal cs inactive
Cc1ccc2[nH]c(C(=O)N3CCCCC3)cc2c1	none
N/C(=N\OC(=O)c1ccc2ccccc2c1)c1cccc([N+](=O)[O-])c1	none
O=C(N/N=C/c1ccccc1O)NC12CC3CC(CC(C3)C1)C2	none
CC1C=CCC2C(=O)N(c3cccc(C(=O)Nc4ccc(Br)cc4)c3)C(=O)C12 (configuration not stated)	none
O=C(c1cc2ccccc2o1)N1CCN(c2cccc(Cl)c2)CC1	EBI2 antag 54 | EBI2 conf 58 | EBI2 agonist inactive | bGal cs inactive
CN(C)c1ccc(/C=N/N2CCN(c3ccccn3)CC2)cc1	none
COC(=O)C1CCN(S(=O)(=O)CCNC(=O)c2ccccc2)CC1	none (no result: APJ ag, CCR6 antagonist, APJ antagonist)
COc1ccc(S(=O)(=O)N2CCN(C(=O)c3cc(-c4ccc(Br)cc4)n[nH]3)CC2)cc1OC	EBI2 antag 71.9 | EBI2 conf inactive | EBI2 agonist inactive | bGal cs inactive
O=C(Nc1ccc(Cl)cc1)N1CCC(c2nc(-c3ccc(F)cc3)no2)CC1	EBI2 antag 53 | EBI2 conf inactive | EBI2 agonist inactive | bGal cs inactive
O=C(/C=C/c1cn(-c2ccccc2)nc1-c1cccnc1)c1ccco1	EBI2 antag 44 | EBI2 conf 65 | EBI2 agonist inactive | bGal cs inactive
O=C(c1ccc(F)cc1)N1CCN(c2ccc([N+](=O)[O-])cc2-n2cccc2)CC1	EBI2 antag 55 | EBI2 conf inactive | EBI2 agonist inactive | bGal cs inactive
Cc1nc2ccccc2c2oc(C(=O)N3CC(C)CC(C)C3)cc12 (configuration not stated)	none
Cc1cc2cc(CNC(=O)c3ccc(S(=O)(=O)N4CCCCC4)cc3)ccc2[nH]1	EBI2 antag 47 | EBI2 conf inactive | EBI2 agonist inactive | bGal cs inactive
O=C(Nc1ccccc1Cl)N1CCN(c2ccc3nnc(-c4ccccc4)n3n2)CC1	none
N#Cc1ccc(/C=C\c2nccc3c2[nH]c2ccccc23)cc1	EBI2 antag 47.8 | EBI2 conf inactive | EBI2 agonist inactive | bGal cs inactive
Cc1ccc2cccc(OCC(=O)NCCC3=CCCCC3)c2n1	EBI2 antag 48 | EBI2 conf inactive | EBI2 agonist inactive | bGal cs inactive
Cc1c(OC(C)C(=O)NCC(O)c2ccccc2)ccc2c3c(c(=O)oc12)CCC3 (configuration not stated)	none
COc1ccc(NC(=O)N2CCCC(c3nc(-c4ccc(OC)cc4)no3)C2)cc1 (configuration not stated)	EBI2 antag 58 | EBI2 conf inactive | EBI2 agonist inactive | bGal cs inactive
CN(CCc1ccccn1)C(=O)CCC1CCCN(C(=O)c2cccc(N(C)C)c2)C1 (configuration not stated)	none
CC1CC(C)CN(S(=O)(=O)c2ccc(C(=O)N3CCOCC3)cc2)C1 (configuration not stated)	none
CCn1cc(/C=C(\NC(=O)c2ccccc2OC)C(=O)N2CCOCC2)c2ccccc21	none (no result: APJ ag, CCR6 antagonist, APJ antagonist)
CCn1c(SCC(=O)NCCc2ccc(Cl)cc2)nnc1-c1cccs1	EBI2 antag 64 | EBI2 conf inactive | EBI2 agonist inactive | bGal cs inactive
COc1ccc(C)cc1S(=O)(=O)N1CCN(C/C=C/c2ccccc2)CC1	none
CN(C)c1ccc(/C=C2/NC(=O)NC2=O)cc1	none
CCCCn1c2ccc(F)cc2c2nnc(SCCN3CCOCC3)nc21	EBI2 antag 63 | EBI2 conf inactive | EBI2 agonist inactive | bGal cs inactive
O=C(CN1CCCC1c1cccs1)Nc1cc(S(=O)(=O)N2CCCCC2)ccc1Cl (configuration not stated)	none (no result: APJ ag, APJ antagonist)
CCCOc1ccc(C(=O)N2CCN(Cc3ccc4c(c3)OCO4)CC2)cc1	EBI2 antag 78 | EBI2 conf 54 | EBI2 agonist inactive | bGal cs inactive
CCOC(=O)N1CCN(C(=O)c2cc3ccccc3o2)CC1	EBI2 antag 64 | EBI2 conf inactive | EBI2 agonist inactive | bGal cs inactive
CS(=O)(=O)N(CC(=O)N1CCc2ccccc2C1)c1ccc(Cl)cc1F	none (no result: APJ ag, APJ antagonist)
CCOC(=O)Cc1csc(NC(=O)/C=C/c2ccc(OC)cc2)n1	EBI2 antag 46 | EBI2 conf inactive | EBI2 agonist inactive | bGal cs inactive
COC(=O)C1CCN(C(=O)/C=C/c2ccccc2)CC1	EBI2 antag 66 | EBI2 conf 50 | EBI2 agonist inactive | bGal cs inactive
Cc1ccc(-c2nnc(SCC(=O)NNC(=O)COc3ccccc3C)n2C)cc1	EBI2 antag 53 | EBI2 conf inactive | EBI2 agonist inactive | bGal cs inactive
COc1ccccc1N1CC=C(c2cccc([N+](=O)[O-])c2)NC1=O	none

High-throughput results deposited in PubChem BioAssay by several laboratories.
